Assay results pooled from the literature.
Protocols differ between the studies behind these lines.
P2RY14: P2Y purinoceptor 14 (P2RY14, Homo sapiens, UniProt Q15391)
Nuclear receptor subfamily 4 group A member 2: Nuclear receptor subfamily 4 group A member 2 (Homo sapiens, UniProt P43354)
ADRA1B: Alpha-1B adrenergic receptor (ADRA1B, Homo sapiens, UniProt P35368)

O=C(O)c1cc(-c2ccc(-c3ccncc3)cc2)c2ccc(-c3ccc(C(F)(F)F)cc3)cc2c1
Ki (P2RY14; ligand displacement in cells; flow cytometry): 0.0237 µM

CCC(=O)NS(=O)(=O)c1ccc(-c2c(-c3ccccc3)noc2C)cc1
Kd (Nuclear receptor subfamily 4 group A member 2; binding; ITC): 1.6 µM

O=C(O)c1cc(-c2ccc(-n3cc(CCOP(=O)(O)O)nn3)cc2)c2ccc(-c3ccc(C(F)(F)F)cc3)cc2c1
Ki (P2RY14; ligand displacement in cells; flow cytometry): 0.779 µM

Cc1cc(Oc2ncccc2CN2CCN(c3cccc(Cl)c3)CC2)ccc1-c1c(C)c(=O)[nH]c(=O)n1C
Ki (ADRA1B; ligand displacement; radioligand): 0.646 µM

COC(=O)c1cn(C)c2ccc(-c3cccnc3)cc12
Kd (Nuclear receptor subfamily 4 group A member 2; binding; ITC): 0.4 µM

O=C(O)c1cc(-c2ccc(-n3nncc3CCOP(=O)(O)O)cc2)c2ccc(-c3ccc(C(F)(F)F)cc3)cc2c1
Ki (P2RY14; ligand displacement in cells; flow cytometry): 0.0913 µM

CCCCCCCCC(=O)c1cc(O)c(O)c(O)c1
Kd (Nuclear receptor subfamily 4 group A member 2; binding; ITC): 3.4 µM

Cc1cc(Oc2ncccc2CN2CCN(c3ccccc3[N+](=O)[O-])CC2)ccc1-c1c(C)c(=O)[nH]c(=O)n1C
Ki (ADRA1B; ligand displacement; radioligand): 2.92 µM

Cc1onc(-c2ccccc2)c1-c1ccc(S(N)(=O)=O)cc1
Kd (Nuclear receptor subfamily 4 group A member 2; binding; ITC): 1.2 µM

Cc1cc(Oc2ncccc2CN2CCN(C(c3ccccc3)c3ccccc3)CC2)ccc1-c1c(C)c(=O)[nH]c(=O)n1C
Ki (ADRA1B; ligand displacement; radioligand): 0.721 µM

O=c1c(O[C@@H]2O[C@H](CO)[C@H](O)[C@H](O)[C@H]2O)c(-c2ccc(O)c(O)c2)oc2cc(O)cc(O)c12
Kd (Sortase B (srtB, Staphylococcus aureus, UniProt Q2FZE3); binding; SPR): 198 µM

Cc1cc(Oc2ncccc2CN2CCN(CCc3ccccc3)CC2)ccc1-c1c(C)c(=O)[nH]c(=O)n1C
Ki (ADRA1B; ligand displacement; radioligand): 1.66 µM

O=C(O)c1cc(-c2ccc(-c3c[nH]nn3)cc2)c2ccc(-c3ccc(C(F)(F)F)cc3)cc2c1
Ki (P2RY14; ligand displacement in cells; flow cytometry): 0.00215 µM

COc1ccccc1N1CCN(Cc2cccnc2Oc2ccc(-c3c(C)c(=O)[nH]c(=O)n3C)c(C)c2)CC1
Ki (ADRA1B; ligand displacement; radioligand): 1.39 µM

CCC1c2ccsc2CCN1Cc1nc2ccc(Cl)cc2n1CCO (stereo not drawn)
Kd (DDB1- and CUL4-associated factor 1 (DCAF1, Homo sapiens, UniProt Q9Y4B6); binding; SPR): 20 µM
